Test results from ChEMBL document CHEMBL1144441, “Identification of a novel cardenolide (2''-oxovoruscharin) from Calotropis procera and the hemisynthesis of novel derivatives displaying potent in vitro antitumor activities and high in vivo tolerance: structure-activity relationship analyses” (J Med Chem, 2005).

Tests used:
LoVo [1] = assay: Concentration required for 50% growth inhibition of human LoVo cancer cell lines after 3 days of culture; format: functional, cell-based; conditions: 72 h
Summary of the method: (§1)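 MTT overall-growth assay on the five lines. Cells were plated for 24 h at 10 000–40 000 cells/mL, depending on cell type. Nine concentrations from 10^-9 to 10^-5 M in semilog steps were applied for 72 h. Formazan was read at 570 nm against a 630 nm reference, in sextuplicate. IC50 = concentration reducing overall growth by 50% versus untreated control.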

[2] = In vitro cytotoxic activity against human MCF7HTB-22 cancer cell lines after 3 days of culture; format: functional
Summary of the method: (§2)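 MTT overall-growth panel across 57 human cancer lines. Cells were plated for 24 h at 10 000–40 000 cells/mL, depending on cell type. Drugs were given at nine concentrations, 10^-9 to 10^-5 M in semilog steps, for 3 days. Absorbance was read at 570 nm with a 630 nm reference, in sextuplicate. Surviving cells are expressed as % of untreated control (100%).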

MDA-MB-231 = assay: In vitro cytotoxic activity against human MDA-MB-231 cancer cell lines after 3 days of culture; format: functional; summary of the method: as §2
[3] = In vitro cytotoxic activity against human SW1088 cancer cell lines after 3 days of culture; format: functional
Summary of the method: (§3)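 Human cancer cell lines, seeded 10 000–40 000 cells/mL and plated for 24 h, then exposed 72 h to nine drug concentrations from 10^-9 to 10^-5 M in semilog steps. Overall growth read by MTT reduction to formazan, absorbance at 570 nm (reference 630 nm). Sextuplicate wells; IC50 is the concentration reducing overall growth by 50% versus untreated control.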

HT-1080 = assay: In vitro cytotoxic activity against human HT1080 cancer cell lines after 3 days of culture; format: functional; summary of the method: as §2
[4] = In vitro cytotoxic activity against human SW948 cancer cell lines after 3 days of culture; format: functional; summary of the method: as §3
DU-145 = assay: In vitro cytotoxic activity against human DU145 cancer cell lines after 3 days of culture; format: functional; summary of the method: as §2
786-0 = assay: In vitro cytotoxic activity against human 786-O cancer cell lines after 3 days of culture; format: functional; summary of the method: as §2
A549 [5] = assay: In vitro cytotoxic activity against human A549 cancer cell lines after 3 days of culture; format: functional; summary of the method: as §2
[6] = Concentration required for 50% growth inhibition of human Hs 683 cancer cell lines after 3 days of culture; format: functional, cell-based; conditions: 72 h; summary of the method: as §1
PC-3 = assay: In vitro cytotoxic activity against human PC-3 cancer cell lines after 3 days of culture; format: functional; summary of the method: as §2
U373 MG [7] = assay: Concentration required for 50% growth inhibition of human U373 cancer cell lines after 3 days of culture; format: functional, cell-based, U-373MG ATCC; conditions: 72 h; summary of the method: as §1
HCT-15 [8] = assay: In vitro cytotoxic activity against human HCT-15 cancer cell lines after 3 days of culture; format: functional; summary of the method: as §2
BT-20 = assay: In vitro cytotoxic activity against human BT-20 cancer cell lines after 3 days of culture; format: functional; summary of the method: as §2
Malme-3M = assay: In vitro cytotoxic activity against human MALME-3M cancer cell lines after 3 days of culture; format: functional; summary of the method: as §2
[9] = In vitro cytotoxic activity against human SCC-9 cancer cell lines after 3 days of culture; format: functional; summary of the method: as §2
MES-SA = assay: In vitro cytotoxic activity against human MES-SA cancer cell lines after 3 days of culture; format: functional; summary of the method: as §2
[10] = In vitro cytotoxic activity against human SW1783 cancer cell lines after 3 days of culture; format: functional; summary of the method: as §3
LoVo [11] = assay: In vitro cytotoxic activity against human LoVo cancer cell lines after 3 days of culture; format: functional; summary of the method: as §2
SK-MEL-28 = assay: In vitro cytotoxic activity against human SKMEL-28 cancer cell lines after 3 days of culture; format: functional; summary of the method: as §3
[12] = In vitro cytotoxic activity against human SK-UT-1B cancer cell lines after 3 days of culture; format: functional; summary of the method: as §3
CFPAC-1 = assay: In vitro cytotoxic activity against human CFPAC-1 cancer cell lines after 3 days of culture; format: functional; summary of the method: as §2
[13] = In vitro cytotoxic activity against human Hs 174.T cancer cell lines after 3 days of culture; format: functional; summary of the method: as §2
[14] = In vitro cytotoxic activity against human Su.86.86 cancer cell lines after 3 days of culture; format: functional; summary of the method: as §3
HCT-15 [15] = assay: Concentration required for 50% growth inhibition of human HCT-15 cancer cell lines after 3 days of culture; format: functional, cell-based; conditions: HCT-15, 72 h; summary of the method: as §1
[16] = In vitro cytotoxic activity against human HT144 cancer cell lines after 3 days of culture; format: functional; summary of the method: as §2
T98G = assay: In vitro cytotoxic activity against human T98G cancer cell lines after 3 days of culture; format: functional; summary of the method: as §3
BXPC-3 = assay: In vitro cytotoxic activity against human BxPC-3 cancer cell lines after 3 days of culture; format: functional; summary of the method: as §2
[17] = In vitro cytotoxic activity against human Hs 729 cancer cell lines after 3 days of culture; format: functional; summary of the method: as §2
H4 = assay: In vitro cytotoxic activity against human H4 cancer cell lines after 3 days of culture; format: functional; summary of the method: as §2
ACHN = assay: In vitro cytotoxic activity against human ACHN cancer cell lines after 3 days of culture; format: functional; summary of the method: as §2
A549 [18] = assay: Concentration required for 50% growth inhibition of human A549 cancer cell lines after 3 days of culture; format: functional, cell-based; conditions: A549, 72 h; summary of the method: as §1
CAKI-2 = assay: In vitro cytotoxic activity against human CAKI-2 cancer cell lines after 3 days of culture; format: functional; summary of the method: as §2
ZR-75-1 = assay: In vitro cytotoxic activity against human ZR-75-1 cancer cell lines after 3 days of culture; format: functional; summary of the method: as §3
A498 = assay: In vitro cytotoxic activity against human A-498 cancer cell lines after 3 days of culture; format: functional; summary of the method: as §2
MIA PaCa-2 = assay: In vitro cytotoxic activity against human MiaPaca-2 cancer cell lines after 3 days of culture; format: functional; summary of the method: as §2
[19] = In vitro cytotoxic activity against human Capan-2 cancer cell lines after 3 days of culture; format: functional; summary of the method: as §2
[20] = In vitro cytotoxic activity against human […] cancer cell lines after 3 days of culture; format: functional; summary of the method: as §2
[21] = In vitro cytotoxic activity against human Detroit 562 cancer cell lines after 3 days of culture; format: functional; summary of the method: as §2
Mus musculus = assay: Maximum tolerated dose after intraperitoneal administration in mouse (period of 28 days); format: functional
Summary of the method: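 Healthy, non-tumour-bearing B6D2F1 mice given one acute intraperitoneal dose, three mice per dose group, doses 5, 10, 20, 40, 80, 120 and 160 mg/kg. Survival and body weight followed for 28 days after injection. MTD is the highest single dose causing no deaths over the period.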

[22] = In vitro cytotoxic activity against human C32 cancer cell lines after 3 days of culture; format: functional; summary of the method: as §2
T47D = assay: In vitro cytotoxic activity against human T-47D cancer cell lines after 3 days of culture; format: functional; summary of the method: as §3
U373 MG [23] = assay: In vitro cytotoxic activity against human U-373MG cancer cell lines after 3 days of culture; format: functional, U-373MG ATCC; summary of the method: as §3
Hs-578T = assay: In vitro cytotoxic activity against human Hs 578.T cancer cell lines after 3 days of culture; format: functional; summary of the method: as §2
[24] = In vitro cytotoxic activity against human Hs 683 cancer cell lines after 3 days of culture; format: functional; summary of the method: as §2
U-87 MG = assay: In vitro cytotoxic activity against human U87MG cancer cell lines after 3 days of culture; format: functional, U-87MG ATCC; summary of the method: as §3
A204 = assay: In vitro cytotoxic activity against human A204 cancer cell lines after 3 days of culture; format: functional; summary of the method: as §2
PANC-1 = assay: In vitro cytotoxic activity against human Panc-1 cancer cell lines after 3 days of culture; format: functional; summary of the method: as §2
T-24 = assay: In vitro cytotoxic activity against human T24 cancer cell lines after 3 days of culture; format: functional; summary of the method: as §3
LNCaP = assay: In vitro cytotoxic activity against human LNCaP cancer cell lines after 3 days of culture; format: functional; summary of the method: as §2
HT1197 = assay: In vitro cytotoxic activity against human HT1197 cancer cell lines after 3 days of culture; format: functional; summary of the method: as §2
DLD-1 = assay: In vitro cytotoxic activity against human DLD-1 cancer cell lines after 3 days of culture; format: functional; summary of the method: as §2
HT-29 = assay: In vitro cytotoxic activity against human HT-29 cancer cell lines after 3 days of culture; format: functional; summary of the method: as §2
[25] = In vitro cytotoxic activity against human AL-12T cancer cell lines after 3 days of culture; format: functional; summary of the method: as §2
[26] = In vitro cytotoxic activity against human SK-LMS-1 cancer cell lines after 3 days of culture; format: functional; summary of the method: as §2
[27] = molecular target: Sodium/potassium-transporting ATPase subunit alpha-1 (Sus scrofa, UniProt P05024); assay: In vitro inhibitory activity against porcine Na+/K+-ATPase
Summary of the method: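 Porcine cerebral cortex Na+/K+-ATPase (3 × 10-3 units), preincubated 30 min at 37 °C in 30 mM Tris-HCl pH 7.4, 5 mM MgCl2 with inhibitor (1 to 50 000 nM). ADP formation coupled via pyruvate kinase/lactate dehydrogenase, excess phosphoenolpyruvate, to NADH oxidation.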

[28] = In vitro cytotoxic activity against human G361 cancer cell lines after 3 days of culture; format: functional; summary of the method: as §2
WiDr = assay: In vitro cytotoxic activity against human WiDr cancer cell lines after 3 days of culture; format: functional; summary of the method: as §3
[29] = In vitro cytotoxic activity against human 769-P cancer cell lines after 3 days of culture; format: functional; summary of the method: as §2
A-427 = assay: In vitro cytotoxic activity against human A427 cancer cell lines after 3 days of culture; format: functional; summary of the method: as §2
[30] = In vitro cytotoxic activity against human Hs 766.T cancer cell lines after 3 days of culture; format: functional; summary of the method: as §2
FaDu = assay: In vitro cytotoxic activity against human FaDu cancer cell lines after 3 days of culture; format: functional; summary of the method: as §2

C[C@@H]1C[C@@]2(NC(=O)CS2)C2(O)O[C@@H]3C[C@@]4(CO)[C@@H](CC[C@@H]5[C@@H]4CC[C@]4(C)[C@@H](C6=CC(=O)OC6)CC[C@]54CO)C[C@H]3O[C@@H]2O1 (some centres not stated) gave an IC50 (LoVo [1]) of 10 nM, a Log IC50 [2] of -8.4 and a Log IC50 (MDA-MB-231) of -8. The Log IC50 [3] was -7, the Log IC50 (HT-1080) was -7.4 and the Log IC50 [4] was -7.4. For the same molecule, the Log IC50 (DU-145) was -8.7, the Log IC50 (786-0) was -8.5 and the Log IC50 (A549 [5]) was -8.1. It also gave an IC50 [6] of 3 nM, a Log IC50 (PC-3) of -8.1 and an IC50 (U373 MG [7]) of 9 nM. The Log IC50 (HCT-15 [8]) was -7.6, the Log IC50 (BT-20) was -8.3 and the Log IC50 (Malme-3M) was -6.4. The Log IC50 [9] was -7.4, the Log IC50 (MES-SA) was -7.8 and the Log IC50 [10] was -7.7. For the same molecule, the Log IC50 (LoVo [11]) was -8, the Log IC50 (SK-MEL-28) was -7.4 and the Log IC50 [12] was -7.5. It also gave a Log IC50 (CFPAC-1) of -7.2, a Log IC50 [13] of -7.4 and a Log IC50 [14] of -8.6. The IC50 (HCT-15 [15]) was 24 nM, the Log IC50 [16] was -7.6 and the Log IC50 (T98G) was -8.2. For the same molecule, the Log IC50 (BXPC-3) was -7.7, the Log IC50 [17] was -7.5 and the Log IC50 (H4) was -7.5. The Log IC50 (ACHN) was -8.2, the IC50 (A549 [18]) was 8 nM and the Log IC50 (CAKI-2) was -8.3. It also gave a Log IC50 (ZR-75-1) of -7.4, a Log IC50 (A498) of -8.2 and a Log IC50 (MIA PaCa-2) of -7.5. It also gave a Log IC50 [19] of -9, a Log IC50 [20] of -8.7 and a Log IC50 [21] of -8.3. It also gave an MTD (Mus musculus) of 80 mg/kg, a Log IC50 [22] of -7.7 and a Log IC50 (T47D) of -8.4. The Log IC50 (U373 MG [23]) was -8.1, the Log IC50 (Hs-578T) was -8.7 and the Log IC50 [24] was -8.6. It also gave a Log IC50 (U-87 MG) of -8.6, a Log IC50 (A204) of -8.2 and a Log IC50 (PANC-1) of -8.3. For the same molecule, the Log IC50 (T-24) was -8.6, the Log IC50 (LNCaP) was -8.3 and the Log IC50 (HT1197) was -7.1. It also gave a Log IC50 (DLD-1) of -7.4, a Log IC50 (HT-29) of -7.8 and a Log IC50 [25] of -8.1. The Log IC50 [26] was -8, the IC50 [27] was 75 nM and the Log IC50 [28] was -8.1. The Log IC50 (WiDr) was -7.8, the Log IC50 [29] was -8.3 and the Log IC50 (A-427) was -7.6. It also gave a Log IC50 [30] of -7.4 and a Log IC50 (FaDu) of -8.1.
